ANO1 activ: activates or potentiates the mouse TMEM16A chloride channel. actives 0.3% (n = 340,000). HEK293 TMEM16A/YFP-H148Q/I152L, iodide quench fluorescence; stronger effect = lower value. B-score at 10 µM;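 active = fluorescence-ratio B-score plate-corrected deviation score at least 3 library SD below zero, with starting fluorescence score within 5 deviations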;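 also: channel opened by trigger with iodide after compound preincubation; score built on the fluorescence ratio of max minus min over baseline; more negative score means more quench and so TMEM16A activation or potentiation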
DNA FID counter: displaces DNA intercalator in HCV helicase counter-screen; DNA fluorescent intercalator displacement, fluorescence; inhibition, % at 7.9 µM; actives 0.17% (n = 290,000); in the data active = inhibition above about 37%;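 also: 0% = vehicle and 100% = reference compound; higher means more ethidium bromide displaced from hairpin DNA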
Kir21 block: inhibitors of mouse Kir2.1 inward-rectifier potassium channel. B-score at 10 µM. AID 1672. P35561. actives 0.85% (n = 310,000). HEK293-Kir2.1, FluxOR thallium flux fluorescence; stronger effect = lower value;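 active = fluorescence ratio B-score at or below minus 3 SD of library scores, with starting-brightness B-score within 2 SD, cut at about -4.2 in these data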;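 also: channel flux triggered by added potassium and thallium sulfate stimulus; B-score of peak minus minimum fluorescence over baseline after thallium stimulus; more negative B-score means stronger Kir2.1 block with less thallium influx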
Target sequence (P35561 whole entry, looked up): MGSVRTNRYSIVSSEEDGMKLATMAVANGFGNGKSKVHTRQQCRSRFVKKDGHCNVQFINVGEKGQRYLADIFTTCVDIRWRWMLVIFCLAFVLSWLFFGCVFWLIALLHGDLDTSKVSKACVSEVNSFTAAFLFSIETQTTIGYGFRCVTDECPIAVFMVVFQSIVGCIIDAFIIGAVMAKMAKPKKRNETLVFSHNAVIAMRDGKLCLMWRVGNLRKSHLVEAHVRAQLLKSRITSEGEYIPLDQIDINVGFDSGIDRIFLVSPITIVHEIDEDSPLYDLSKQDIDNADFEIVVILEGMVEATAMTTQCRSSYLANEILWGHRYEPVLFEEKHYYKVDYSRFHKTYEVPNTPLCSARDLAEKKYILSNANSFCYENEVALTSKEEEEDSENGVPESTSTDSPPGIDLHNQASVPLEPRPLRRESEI
SR-BI HDL uptake: blocks mouse SR-BI lipid uptake from DiI-HDL; ldlA[mSR-BI] CHO cells, DiI-HDL uptake fluorescence, 3 h; Q61009; inhibition, % at 12.5 µM; actives 0.96% (n = 320,000); AID 488896;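 active = mean replicate inhibition of at least 70% and a set share of replicates each scoring 70 or more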;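 also: 0% = median of neutral control wells and 100% = median of positive control wells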
SR-BI DiI-HDL act: SR-BI HDL lipid transfer activation; CHO ldlA[mSR-BI] cells, DiI-HDL uptake fluorescence, 3 h; 100 = double the neutral-control signal; activation, % at 12.5 µM; actives 0.096% (n = 320,000); AID 504775;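 active = mean replicate activation of at least 60% and every replicate at or above 60%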;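 also: 0% = median plate neutral-control signal and 100% = twice that signal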
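system = CHO ldlA[mSR-BI] cells, LDL receptor-null, SR-BI overexpressing | medium = Ham's F12 with 0.5% BSA, HEPES 25 mM, pH 7.4 | probe or stimulus = DiI-HDL 10 µg/mL | compound dosing = single-point compound dose | incubation = compound exposure 3 h, 37 °C | technique = DiI fluorescence, bottom read | read-out = cell-associated DiI fluorescence as measure of HDL uptake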
TMEM16A inh: inhibitors of mouse TMEM16A calcium-activated chloride channel | HEK293 TMEM16A/YFP iodide influx fluorescence, ionomycin | normalized B-score (activity score, 25-100; higher = stronger inhibition) at 10 µM | actives 1.2% (n = 310,000);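 active = ratio plate-corrected score three or more library SD toward inhibition, starting fluorescence score within five deviations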;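 also: score derived from kinetic fluorescence span divided by baseline fluorescence per well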
The depositor's hits bear a star; i = inactive; ? = inconclusive; . = no result shown. An excerpt weighted towards active compounds, which were near 3% of everything screened.

SMILES	ANO1 activ	DNA FID counter	Kir21 block	SR-BI HDL uptake	SR-BI DiI-HDL act	TMEM16A inh
COc1cc(C(=O)Nc2ccc(S(=O)(=O)Nc3cc(C)nc(C)n3)cc2)cc(OC)c1OC	i	-6.9	-0.72	0.4	-0.4	i
CN(C)Cc1c(O)ccc2occ(C(=O)c3ccccc3)c12	i	1.1	-1.07	-27.0	27.0	25*
CC(C)CCn1c(=O)c2ccccc2n2c(CCC(=O)NCC3CCCO3)nnc12 (configuration not stated)	i	-44.9	-0.1	-9.3	9.3	i
COc1ccc(Nc2nc(-c3cccs3)cs2)c(OC)c1	i	1.2	-2.81	53.9	-53.9	i
CCOC(=O)C1(CCc2ccccc2)CCN(C(=O)C2CCOCC2)CC1	i	-38.9	-0.17	80.3*	-80.3	i
O=C(CCN1C(=O)c2cccc3cccc(c23)C1=O)N1CCN(Cc2ccc3c(c2)OCO3)CC1	i	-8.0	-0.57	74.3*	-74.3	i
O=C(Nc1ccccc1)Nc1nc(-c2ccccc2)cs1	i	-3.1	-0.01	-215.8	?	i
O=[N+]([O-])c1ccc(Sc2cccc[n+]2[O-])c2nonc12	-4.9*	0.8	-6.34*	38.0	-38.0	.
CCOc1ccc2ccccc2c1/C=N\NC(=O)c1ccc([N+](=O)[O-])cc1	i	-0.3	1.08	78.4*	-78.4	i
Cc1c(CCOC(=O)C23CC4CC(CC(C)(C4)C2)C3)sc[n+]1CC(=O)c1ccccc1	i	8.1	-2.24	33.2	-33.2	i
O=C(CSc1nccn1-c1ccc(Cl)cc1)NCc1ccc2c(c1)OCO2	i	-24.9	-4.48*	-15.1	18.3	i
COc1cccc(C(=O)N2N=C(c3cccc(OC)c3)CC2(O)C(F)(F)F)c1 (configuration not stated)	i	-13.5	-0.2	-7.7	7.7	i
CCCCCC(=O)Nc1nc(C)c(-c2csc(Nc3cc(OC)ccc3OC)n2)s1	i	-1.6	0.19	99.4*	-99.4	i
CC(C)Oc1ccccc1OCCCOc1cccc2cccnc12	i	-31.9	-6.56*	54.4	-54.4	i
Cc1cccc(NC(=O)[C@@H]2CCCN2C(=O)OC(C)(C)C)c1C	i	-5.5	-0.52	-29.6	29.6	i
COCc1c(C#N)c(NCc2cc(OC)c(OC)c(OC)c2)nc(C)c1[N+](=O)[O-]	i	-33.4	0.24	?	-71.0	25*
C/C=C(\C)C(=O)OC1c2c(ccc3ccc(=O)oc23)OC(C)(C)C1OC(C)=O (configuration not stated)	i	-31.0	-1.22	-7.3	7.3	i
COc1ccc(NC(=O)NNC(=O)c2ccc3ccccc3c2O)cc1OC	i	-12.1	1.58	115.4*	-115.5	i
COCc1c(C#N)c(NCCc2ccccc2)nc(C)c1[N+](=O)[O-]	i	-0.2	1.51	47.0	-47.0	i
CC(C)(C)OC(=O)NCCc1nnc(SCc2cccc(Cl)c2)o1	i	-34.0	-11.7*	-15.5	15.5	i
COc1ccc(C(=O)Nc2nc3ccc(S(C)(=O)=O)cc3s2)cc1OC	i	-4.8	1.63	78.3*	-78.3	i
COc1ccc(OC)c(NC(=O)/C=C/c2ccccc2[N+](=O)[O-])c1	i	-3.4	1.9	86.0*	-86.0	i
N#CC1=C(SCc2ccccc2)NC(=O)CC1c1ccco1 (configuration not stated)	i	-1.6	-9.08*	-4.3	4.3	i
Nc1c(C(=O)N/N=C/c2cccnc2)oc2nc(-c3ccco3)cc(-c3ccco3)c12	i	-14.1	0.49	.	.	i
